We go through 13 compounds from PubChem BioAssay.

Each structure is given as a SMILES string. Active and inactive are the calls of the source.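 Rule for the calls, unless noted: active = GFP response above 150% of the DMSO level; inconclusive = fewer than 70 events counted for a yeast strain; inactive = the rest.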

Experiment [1] is described as follows: hit retest on RPL19A-GFP reporter strain – cell-based, S. cerevisiae, flow cytometry, cherry picks, mother/daughter gates, confirmation (AID 2270;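 active = GFP response below 50% of the DMSO control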). Conditions: 3 h, at 10 µM, stronger effect = lower value, 100 = same GFP as DMSO wells. (Flow cytometry measures light scatter and fluorescence of single cells or particles in a stream.)
Experiment [2] in a line: yeast TOR pathway reporter LAP4-GFP change – cell-based, cherry picks, flow cytometry, mother/daughter gates, confirmation (AID 2271;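 active = GFP response above 150% of the DMSO control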;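 note: ratio of sample to DMSO plate mean so 100% equals DMSO level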). The conditions noted are these: S. cerevisiae LAP4-GFP strain, 3 h, at 10 µM, stronger effect = higher value, 100 means same as DMSO control. In outline:
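material = Alexa 633-stained baker's yeast GFP-fusion strain | amount = 0.2 OD600 cells | schedule = 30 °C, 3 h compound incubation, rotating | signal = GFP by flow cytometry | measure = per-gate (all, mother, daughter) GFP response vs DMSO | controls = positive rapamycin (400 ng/mL), negative DMSO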

A short description of experiment [3]: TOR pathway reporter MEP2-GFP, retest of hits – S. cerevisiae, flow cytometry GFP, cherry picks, confirmation (AID 2272;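 active = GFP response above 150% of the DMSO control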;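 note: ratio of well signal to plate DMSO mean so 100% equals DMSO level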). The conditions noted are these: S. cerevisiae MEP2-GFP strain, 3 h, at 10 µM, stronger effect = higher value.
Experiment [4] is described as follows: yeast AGP1-GFP fluorescence change, single-dose – cell-based, flow cytometry, S. cerevisiae, cherry picks, confirmation (AID 2273).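 Note: median GFP channel fluorescence over the whole cell population gate.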 The conditions noted are these: S. cerevisiae AGP1-GFP strain, 3 h, at 10 µM.
Experiment [5] in a line: TOR pathway CIT2 reporter hit retest – S. cerevisiae, GFP fusion, cherry picks, mother/daughter gates, confirmation (AID 2274). Conditions: S. cerevisiae CIT2-GFP strain, flow cytometry, 3 h, at 10 µM, stronger effect = higher value.
The mark [6] stands for this setting: measured here: daughter cell gate.
The mark [7] stands for this setting: measured here: mother cell gate.
Where [8] appears, read: measured here: daughter cell gate response.
Where [9] appears, read: measured here: mother cell gate response.

With `O=[N+]([O-])c1ccc(S(=O)(=O)c2ccccc2)nc1`, the GFP response vs DMSO in experiment [1] was 84.5% (inactive); in experiment [1] (setting [6]), 96.4%; in experiment [1] (setting [7]), 77.4%; in experiment [3], 126% (inactive). The GFP response relative to DMSO in experiment [2] was 176% (active); in experiment [2] (setting [8]), 156%; in experiment [2] (setting [9]), 174%. Further, the GFP response, % of DMSO in experiment [4] is 114% (inactive); in experiment [5], 108% (inactive); in experiment [5] (setting [6]), 131%; in experiment [5] (setting [7]) it was 91.5%.

For `Cc1cc(C)nc(/N=C(\N)N2CCCCCC2)n1`, the GFP response vs DMSO in experiment [1] is 99.3% (inactive); in experiment [1] (setting [6]), 100%; in experiment [1] (setting [7]), 100%; in experiment [3], 99.5% (inactive). The GFP response relative to DMSO was 103% (inactive) in experiment [2], 104% in experiment [2] (setting [8]) and 102% in experiment [2] (setting [9]). The GFP response, % of DMSO in experiment [4] was 99.5% (inactive); in experiment [5] it was 101% (inactive); in experiment [5] (setting [6]) it was 100%; in experiment [5] (setting [7]), 100%.

`O=C1c2ccsc2SCCN1Cc1ccc(Cl)cc1`: the GFP response vs DMSO in experiment [1] is 93.6% (inactive); in experiment [1] (setting [6]) it was 86%; in experiment [1] (setting [7]), 97%; in experiment [3], 91.3% (inactive). Moreover, the GFP response relative to DMSO in experiment [2] was 135% (inactive); in experiment [2] (setting [8]) it was 128%; in experiment [2] (setting [9]), 144%. For the same compound, the GFP response, % of DMSO in experiment [4] is 93.9% (inactive); in experiment [5], 82.2% (inactive); in experiment [5] (setting [6]), 80.1%; in experiment [5] (setting [7]), 82.6%.

With `Cc1c(C(=O)Nc2ccccc2)cnn1-c1ccccc1`, the GFP response vs DMSO in experiment [1] is 98.2% (inactive); in experiment [1] (setting [6]) it was 97.4%; in experiment [1] (setting [7]), 99.2%; in experiment [3], 105% (inactive). The GFP response relative to DMSO in experiment [2] is 103% (inactive); in experiment [2] (setting [8]), 101%; in experiment [2] (setting [9]), 105%. In addition, the GFP response, % of DMSO was 96.8% (inactive) in experiment [4], 104% (inactive) in experiment [5], 97.2% in experiment [5] (setting [6]) and 103% in experiment [5] (setting [7]).

For `CCOC(=O)CNc1c(-c2ccc(OC)cc2)nc2ccc(Cl)cn12`, the GFP response vs DMSO in experiment [1] was 100% (inactive); in experiment [1] (setting [6]), 98.4%; in experiment [1] (setting [7]), 101%; in experiment [3] it was 97.8% (inactive). Besides, the GFP response relative to DMSO was 99.8% (inactive) in experiment [2], 98.7% in experiment [2] (setting [8]) and 102% in experiment [2] (setting [9]). For the same compound, the GFP response, % of DMSO in experiment [4] is 99.2% (inactive); in experiment [5], 95.2% (inactive); in experiment [5] (setting [6]), 93.2%; in experiment [5] (setting [7]) it was 93.4%.

With `Fc1ccc(C2CC(c3ccccc3)n3ncnc3N2)cc1` (stereo not drawn), the GFP response vs DMSO in experiment [1] is 96.8% (inactive); in experiment [1] (setting [6]), 95.3%; in experiment [1] (setting [7]) it was 98%; in experiment [3], 100% (inactive). In addition, the GFP response relative to DMSO in experiment [2] was 93.8% (inactive); in experiment [2] (setting [8]) it was 94.1%; in experiment [2] (setting [9]), 97.2%. In addition, the GFP response, % of DMSO in experiment [4] was 94.3% (inactive); in experiment [5], 92.6% (inactive); in experiment [5] (setting [6]), 94.8%; in experiment [5] (setting [7]), 91.2%.

Consider `O=C(O)CSC1CC(=O)N(c2cccc(Cl)c2)C1=O` (stereo not drawn), for which the GFP response vs DMSO in experiment [1] is 96.7% (inactive); in experiment [1] (setting [6]), 97.3%; in experiment [1] (setting [7]), 94.6%; in experiment [3], 110% (inactive). The GFP response relative to DMSO was 104% (inactive) in experiment [2], 101% in experiment [2] (setting [8]) and 104% in experiment [2] (setting [9]). Moreover, the GFP response, % of DMSO in experiment [4] was 101% (inactive); in experiment [5], 104% (inactive); in experiment [5] (setting [6]) it was 105%; in experiment [5] (setting [7]), 104%.

Regarding `Cc1cccc2c1NC(=O)/C2=C\C(=O)c1cccs1`, the GFP response vs DMSO was 97.2% (inactive) in experiment [1], 91.1% in experiment [1] (setting [6]), 89.1% in experiment [1] (setting [7]) and 104% (inactive) in experiment [3]. For the same compound, the GFP response relative to DMSO in experiment [2] was 164% (active); in experiment [2] (setting [8]), 148%; in experiment [2] (setting [9]), 160%. Also, the GFP response, % of DMSO was 107% (inactive) in experiment [4], 92.6% (inactive) in experiment [5], 99.7% in experiment [5] (setting [6]) and 83.7% in experiment [5] (setting [7]).

Turning to `Cc1ccc(N2C(=O)C3C4C=CC(CNC(=S)N5CCN(c6ccccc6)CC5)(O4)C3C2=O)cc1` (stereo not drawn), the GFP response vs DMSO in experiment [1] is 102% (inactive); in experiment [1] (setting [6]), 101%; in experiment [1] (setting [7]) it was 101%; in experiment [3], 100% (inactive). In addition, the GFP response relative to DMSO in experiment [2] was 89% (inactive); in experiment [2] (setting [8]), 94.1%; in experiment [2] (setting [9]), 92.1%. Further, the GFP response, % of DMSO was 96.5% (inactive) in experiment [4], 110% (inactive) in experiment [5], 105% in experiment [5] (setting [6]) and 113% in experiment [5] (setting [7]).

For `O=C(/C=C/c1ccccc1)c1ccccc1O`, the GFP response vs DMSO is 103% (inactive) in experiment [1], 105% in experiment [1] (setting [6]), 103% in experiment [1] (setting [7]) and 153% (inactive) in experiment [3]. Moreover, the GFP response relative to DMSO in experiment [2] is 130% (inactive); in experiment [2] (setting [8]) it was 130%; in experiment [2] (setting [9]), 129%. Besides, the GFP response, % of DMSO in experiment [4] is 108% (inactive); in experiment [5], 137% (inactive); in experiment [5] (setting [6]) it was 139%; in experiment [5] (setting [7]) it was 132%.

On to `Cc1cccc(OCCN2CSC(=S)N(C)C2)c1`, for which the GFP response vs DMSO in experiment [1] is 95.6% (inactive); in experiment [1] (setting [6]), 94.4%; in experiment [1] (setting [7]), 92.7%; in experiment [3], 168% (inactive). Besides, the values for the GFP response relative to DMSO in experiment [2], in experiment [2] (setting [8]) and in experiment [2] (setting [9]) were 174% (active), 161% and 167%, respectively. In addition, the GFP response, % of DMSO in experiment [4] is 118% (inactive); in experiment [5], 131% (inactive); in experiment [5] (setting [6]), 130%; in experiment [5] (setting [7]) it was 122%.

Consider `COc1ccccc1-c1nnc(NC(=O)c2ccc(S(=O)(=O)N(C)C)cc2)o1`, for which the GFP response vs DMSO in experiment [1] is 99.2% (inactive); in experiment [1] (setting [6]), 98.6%; in experiment [1] (setting [7]) it was 98.7%; in experiment [3] it was 119% (inactive). Further, the GFP response relative to DMSO in experiment [2] is 111% (inactive); in experiment [2] (setting [8]) it was 112%; in experiment [2] (setting [9]), 109%. The GFP response, % of DMSO in experiment [4] was 93.3% (inactive); in experiment [5], 105% (inactive); in experiment [5] (setting [6]), 106%; in experiment [5] (setting [7]), 106%.

`CCOC(=O)Cc1csc(NC(=O)c2sc3nc4ccc(CC)cc4cc3c2N)n1`: the GFP response vs DMSO was 98.9% (inactive) in experiment [1], 99.5% in experiment [1] (setting [6]), 99.4% in experiment [1] (setting [7]) and 108% (inactive) in experiment [3]. In addition, the GFP response relative to DMSO in experiment [2] was 95.3% (inactive); in experiment [2] (setting [8]), 94.4%; in experiment [2] (setting [9]), 97.4%. Moreover, the GFP response, % of DMSO in experiment [4] was 107% (inactive); in experiment [5], 98.6% (inactive); in experiment [5] (setting [6]) it was 99.3%; in experiment [5] (setting [7]) it was 99.3%.
